According to ChEMBL document CHEMBL1156920, “Structural analogues of schweinfurthin F: probing the steric, electronic, and hydrophobic properties of the D-ring substructure” (Bioorg Med Chem, 2010):

Legend:
[1] = Cytotoxicity against human NCI60 cells; type: functional
SF-295 [2] = experiment: Cytotoxicity against human SF295 cells after 44 hrs by MTT assay; type: functional, cell-based; conditions: SF-295, 44 h
In short: (§1)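 SF-295 cells cultured in RPMI 1640 and A549 cells in F-12, each with 10% FBS, penicillin–streptomycin, amphotericin B and L-glutamine, at 37 °C in 5% CO2. Cells were grown to 60% confluency, then treated for 44 h. Medium was replaced with medium containing 0.06 mg/mL MTT (phenol red-free RPMI for SF-295) for 4 h. Acid/Triton/isopropanol stop solution was added, plates incubated overnight at 37 °C, OD read at 540 and 650 nm, and EC50 calculated.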

A549 = experiment: Cytotoxicity against human A549 cells after 44 hrs by MTT assay; type: functional, cell-based; conditions: A549, 44 h; in short: as §1
UACC-257 = experiment: Growth inhibition of human UACC257 cells; type: functional
SK-MEL-5 = experiment: Growth inhibition of human SK-MEL-5 cells; type: functional
SK-MEL-2 = experiment: Growth inhibition of human SK-MEL-2 cells; type: functional
M14 = experiment: Growth inhibition of human M14 cells; type: functional
Malme-3M = experiment: Growth inhibition of human MALME-3M cells; type: functional
LOX IMVI = experiment: Growth inhibition of human LOXIMVI cells; type: functional
SNB-75 = experiment: Growth inhibition of human SNB75 cells; type: functional
SNB-19 = experiment: Growth inhibition of human SNB19 cells; type: functional
SF-539 = experiment: Growth inhibition of human SF539 cells; type: functional
SF-295 [3] = experiment: Growth inhibition of human SF295 cells; type: functional
SF-268 = experiment: Growth inhibition of human SF268 cells; type: functional
KM12 = experiment: Growth inhibition of human KM12 cells; type: functional
HCT-15 = experiment: Growth inhibition of human HCT15 cells; type: functional
HCT-116 = experiment: Growth inhibition of human HCT116 cells; type: functional
NCI-H522 = experiment: Growth inhibition of human NCI-H522 cells; type: functional
NCI-H322M = experiment: Growth inhibition of human NCI-H322M cells; type: functional
NCI-H23 = experiment: Growth inhibition of human NCI-H23 cells; type: functional
NCI-H226 = experiment: Growth inhibition of human NCI-H226 cells; type: functional
HOP-92 = experiment: Growth inhibition of human HOP92 cells; type: functional
HOP-62 = experiment: Growth inhibition of human HOP62 cells; type: functional
EKVX = experiment: Growth inhibition of human EKVX cells; type: functional
[4] = Growth inhibition of human […] cells; type: functional
MOLT-4 = experiment: Growth inhibition of human MOLT4 cells; type: functional
HL-60(TB) = experiment: Growth inhibition of human HL-60(TB) cells; type: functional
CCRF-CEM = experiment: Growth inhibition of human CCRF-CEM cells; type: functional
SK-OV-3 = experiment: Growth inhibition of human SKOV3 cells; type: functional
786-0 = experiment: Growth inhibition of human 786-0 cells; type: functional
ACHN = experiment: Growth inhibition of human ACHN cells; type: functional
CAKI-1 = experiment: Growth inhibition of human Caki1 cells; type: functional
RXF 393 = experiment: Growth inhibition of human RXF393 cells; type: functional
SN12C = experiment: Growth inhibition of human SN12C cells; type: functional
TK-10 = experiment: Growth inhibition of human TK10 cells; type: functional
UO-31 = experiment: Growth inhibition of human UO31 cells; type: functional
MCF7 = experiment: Growth inhibition of human MCF7 cells; type: functional
NCI/ADR-RES = experiment: Growth inhibition of human NCI/ADR-RES cells; type: functional
MDA-MB-435 = experiment: Growth inhibition of human MDA-MB-435 cells; type: functional
BT-549 = experiment: Growth inhibition of human BT549 cells; type: functional
T47D = experiment: Growth inhibition of human T47D cells; type: functional
MDA-MB-468 = experiment: Growth inhibition of human MDA-MB-468 cells; type: functional
[5] = read-out: pLC50 (the source's name) (converted)

Compound: COc1cc(CCc2cc(O)c(C/C=C(\C)CC/C=C(\C)CO)c(O)c2)cc2c1O[C@]1(C)CC[C@@H](O)C(C)(C)[C@H]1C2
- GI50 [1]: 4.9 µM
- EC50 (SF-295 [2]): > 10 µM
- EC50 (A549): > 10 µM
- GI50 (UACC-257): 6.61 µM
- LC50 (UACC-257): > 100 µM
- TGI (UACC-257; read-out: pTGI (converted)): 28.2 µM
- GI50 (SK-MEL-5): 3.39 µM
- LC50 (SK-MEL-5): 33.1 µM
- TGI (SK-MEL-5; read-out: pTGI (converted)): 11 µM
- GI50 (SK-MEL-2): 3.89 µM
- LC50 (SK-MEL-2): 75.9 µM
- TGI (SK-MEL-2; read-out: pTGI (converted)): 17.4 µM
- GI50 (M14): 6.03 µM
- CC50 (M14; [5]): 83.2 µM
- TGI (M14; read-out: pTGI (converted)): 23.4 µM
- GI50 (Malme-3M): 6.31 µM
- LC50 (Malme-3M): > 100 µM
- TGI (Malme-3M; read-out: pTGI (converted)): 38 µM
- GI50 (LOX IMVI): 4.47 µM
- LC50 (LOX IMVI): 46.8 µM
- TGI (LOX IMVI; read-out: pTGI (converted)): 16.6 µM
- GI50 (SNB-75): 1.7 µM
- LC50 (SNB-75): > 100 µM
- TGI (SNB-75; read-out: pTGI (converted)): 10.7 µM
- GI50 (SNB-19): 4.17 µM
- LC50 (SNB-19): 49 µM
- TGI (SNB-19; read-out: pTGI (converted)): 18.2 µM
- GI50 (SF-539): 2.29 µM
- LC50 (SF-539): 33.9 µM
- TGI (SF-539; read-out: pTGI (converted)): 11.7 µM
- GI50 (SF-295 [3]): 2.51 µM
- LC50 (SF-295 [3]): 45.7 µM
- TGI (SF-295 [3]; read-out: pTGI (converted)): 10 µM
- GI50 (SF-268): 6.03 µM
- LC50 (SF-268): 87.1 µM
- TGI (SF-268; read-out: pTGI (converted)): 25.7 µM
- GI50 (KM12): 4.17 µM
- LC50 (KM12): 91.2 µM
- TGI (KM12; read-out: pTGI (converted)): 18.6 µM
- GI50 (HCT-15): 5.01 µM
- LC50 (HCT-15): > 100 µM
- TGI (HCT-15; read-out: pTGI (converted)): 22.9 µM
- GI50 (HCT-116): 3.47 µM
- CC50 (HCT-116; [5]): 40.7 µM
- TGI (HCT-116; read-out: pTGI (converted)): 13.2 µM
- GI50 (NCI-H522): 5.25 µM
- LC50 (50% lethal concentration) (NCI-H522): > 100 µM
- TGI (NCI-H522; read-out: pTGI (converted)): 29.5 µM
- GI50 (NCI-H322M): 5.5 µM
- CC50 (NCI-H322M; [5]): > 100 µM
- TGI (NCI-H322M; read-out: pTGI (converted)): 42.7 µM
- GI50 (NCI-H23): 6.92 µM
- LC50 (NCI-H23): 85.1 µM
- TGI (NCI-H23; read-out: pTGI (converted)): 25.7 µM
- GI50 (NCI-H226): 13.2 µM
- LC50 (NCI-H226): > 100 µM
- TGI (NCI-H226; read-out: pTGI (converted)): 66.1 µM
- GI50 (HOP-92): 7.41 µM
- LC50 (HOP-92): > 100 µM
- TGI (HOP-92; read-out: pTGI (converted)): 47.9 µM
- GI50 (HOP-62): 10 µM
- LC50 (HOP-62): 53.7 µM
- TGI (HOP-62; read-out: pTGI (converted)): 22.9 µM
- GI50 (EKVX): 5.75 µM
- LC50 (EKVX): > 100 µM
- TGI (EKVX; read-out: pTGI (converted)): 33.1 µM
- GI50 [4]: 1.45 µM
- LC50 [4]: > 100 µM
- TGI ([4]; read-out: pTGI (converted)): 7.24 µM
- GI50 (MOLT-4): 1.7 µM
- LC50 (MOLT-4): 97.7 µM
- TGI (MOLT-4; read-out: pTGI (converted)): 7.59 µM
- GI50 (HL-60(TB)): 3.02 µM
- CC50 (HL-60(TB); [5]): 95.5 µM
- TGI (HL-60(TB); read-out: pTGI (converted)): 12.6 µM
- GI50 (CCRF-CEM): 4.07 µM
- CC50 (CCRF-CEM; [5]): > 100 µM
- TGI (CCRF-CEM; read-out: pTGI (converted)): 45.7 µM
- GI50 (SK-OV-3): 8.51 µM
- LC50 (SK-OV-3): > 100 µM
- TGI (SK-OV-3; read-out: pTGI (converted)): 31.6 µM
- GI50 (786-0): 2.4 µM
- LC50 (786-0): > 100 µM
- TGI (786-0; read-out: pTGI (converted)): > 100 µM
- GI50 (ACHN): 5.25 µM
- CC50 (ACHN; [5]): > 100 µM
- TGI (ACHN; read-out: pTGI (converted)): 35.5 µM
- GI50 (CAKI-1): 4.37 µM
- LC50 (CAKI-1): > 100 µM
- TGI (CAKI-1; read-out: pTGI (converted)): 21.9 µM
- GI50 (RXF 393): 0.363 µM
- CC50 (RXF 393; [5]): > 100 µM
- TGI (RXF 393; read-out: pTGI (converted)): 1.38 µM
- GI50 (SN12C): 7.59 µM
- LC50 (SN12C): > 100 µM
- TGI (SN12C; read-out: pTGI (converted)): 52.5 µM
- GI50 (TK-10): 13.2 µM
- LC50 (TK-10): > 100 µM
- TGI (TK-10; read-out: pTGI (converted)): 67.6 µM
- GI50 (UO-31): 3.47 µM
- CC50 (UO-31; [5]): > 100 µM
- TGI (UO-31; read-out: pTGI (converted)): 20 µM
- GI50 (MCF7): 2.95 µM
- CC50 (MCF7; [5]): 53.7 µM
- TGI (MCF7; read-out: pTGI (converted)): 12.9 µM
- GI50 (NCI/ADR-RES): 17.4 µM
- CC50 (NCI/ADR-RES; [5]): > 100 µM
- TGI (NCI/ADR-RES; read-out: pTGI (converted)): 61.7 µM
- GI50 (MDA-MB-435): 6.31 µM
- LC50 (MDA-MB-435): > 100 µM
- TGI (MDA-MB-435; read-out: pTGI (converted)): 32.4 µM
- GI50 (BT-549): 3.16 µM
- CC50 (BT-549; [5]): 75.9 µM
- TGI (BT-549; read-out: pTGI (converted)): 21.9 µM
- GI50 (T47D): 5.89 µM
- CC50 (T47D; [5]): > 100 µM
- TGI (T47D; read-out: pTGI (converted)): 35.5 µM
- GI50 (MDA-MB-468): 5.89 µM
- LC50 (MDA-MB-468): > 100 µM
- TGI (MDA-MB-468; read-out: pTGI (converted)): 50.1 µM
